Compound activity deposited in PubChem BioAssay by Broad Institute.
An excerpt weighted towards active compounds, which were near 2.9% of everything screened.
DENV2 CPE rescue = inhibitors of DENV2 cytopathic effect; DENV2-infected cells, cytopathic effect rescue, plate reader; CPE inhibition, % at 9.99 µM; 350,000 compounds, 1.7% hits; AID 651640; in the data active means CPE inhibition above about 20%, passing the limit was not always enough; tested in BHK-21 cells;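 further: 0% = median of neutral control wells and 100% = median of positive control wells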
SIRT5 block = sirtuin-5 (human) deacylase inhibition | Q9NXA8 | Purified SirT5, succinyl-peptide AMC, trypsin-coupled fluorescence | inhibition, % at 15 µM | 330,000 compounds, 1.1% hits | AID 652115; in the data active means inhibition above about 15%
Target sequence (Q9NXA8 whole entry, looked up): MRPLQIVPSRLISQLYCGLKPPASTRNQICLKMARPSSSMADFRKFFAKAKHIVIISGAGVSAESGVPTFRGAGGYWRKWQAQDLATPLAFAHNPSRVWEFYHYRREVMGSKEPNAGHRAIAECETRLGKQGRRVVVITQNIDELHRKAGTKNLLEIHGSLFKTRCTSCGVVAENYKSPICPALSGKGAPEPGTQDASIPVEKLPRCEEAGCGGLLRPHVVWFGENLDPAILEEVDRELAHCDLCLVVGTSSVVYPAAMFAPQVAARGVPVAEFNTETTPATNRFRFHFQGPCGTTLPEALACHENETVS
S100A4 MyoIIA = inhibitors of human S100A4 binding to myosin IIA peptide; P26447; S100A4/TAMRA-MyoIIA peptide fluorescence polarization; 360,000 compounds, 0.14% hits; inhibition, % at 10.7 µM;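 active means mean inhibition of at least 70% across replicates, with every replicate also reaching that level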
Target sequence (P26447 whole entry, looked up): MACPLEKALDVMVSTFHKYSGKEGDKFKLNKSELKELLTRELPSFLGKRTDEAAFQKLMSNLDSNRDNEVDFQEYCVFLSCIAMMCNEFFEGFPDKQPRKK
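Test system: S100A4 monomer protein; Medium: HEPES pH 7.2 with CaCl2, KCl, NaCl, DTT, Triton; Probe or stimulus: TAMRA-labelled myosin IIA heavy-chain peptide probe, 5 nM; Doses: one dose per compound; Times: polarization read 5 min after assay mix addition, stable 5–60 min; Benchmarks: neutral control DMSO, positive control TFP.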
Statin myotox sup = suppression of simvastatin myotoxicity | 330,000 compounds, 0.78% hits | C2C12 myotubes + simvastatin, ATP luminescence, 48 h; scaled: DMSO 0, geranylgeraniol control 100 | AID 602340 | rescue of ATP level, % at 7.49 µM;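 active means mean ATP rescue above about 67%, or every replicate alone reaching that limit, limit read from the data, passing the limit was not always enough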;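 further: myotubes were challenged with 10 µM simvastatin during compound exposure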
PGC1a acetyl inh = PGC1a acetylation modulation, inhibitor mode; U2OS PGC1a acetylation, AlphaScreen anti-acetyl-lysine; with virally co-expressed GCN5 acetyltransferase; inhibition, % at 15.6 µM; 350,000 compounds, 0.17% hits; AID 651687;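 active means every replicate shows inhibition of at least 40%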;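 further: 0% = neutral control wells and 100% = positive control wells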
The depositor's hits bear a star; ? = inconclusive; . = no result given; ! = repeats disagree.

SMILES	DENV2 CPE rescue	SIRT5 block	S100A4 MyoIIA	Statin myotox sup	PGC1a acetyl inh
CN(C)C(=O)c1ccc(-c2ccc3c(c2)[C@H]2[C@H](CCN2C(=O)c2ccc4c(c2)OCO4)[C@@H](CO)N3)cc1	.	.	.	-20	0
O=C(c1ccccc1)N1CC[C@@H]2[C@@H](CO)Nc3ccc(C#Cc4cccc(F)c4)cc3[C@@H]21	23*	.	.	-8	16
C[C@@H]1CN([C@H](C)CO)C(=O)Cc2cc(NS(C)(=O)=O)ccc2O[C@@H]1CN(C)Cc1ccc(-c2ccccc2)cc1	6	1	-12	95*	-5
O=C(Cc1ccccc1)N1C[C@@H]2[C@H](c3ccccc31)[C@H](CO)N2C(=O)C1CCCC1	.	-1	-4	-3	9
C[C@H]1CN([C@@H](C)CO)C(=O)c2cc(NC(=O)CCC(F)(F)F)ccc2O[C@H]1CN(C)C(=O)Nc1cccc2ccccc12	26*	8	-10	9	6
N#C[C@@H]1[C@H](c2ccccc2-c2cccc(F)c2)[C@@H](CO)N1C(=O)C1CC1	?	3	77*	.	-14
N#C[C@H]1[C@@H](c2ccc(-c3ccccc3)cc2)[C@H](CO)N1C(=O)Cc1ccccc1	15	-1	-1	-22	-1
O=C(CCCN1C(=O)/C(=C/c2ccco2)SC1=S)Nc1cccc(C(=O)O)c1	1	42*	-21	.	.
COc1ccc2c3c(n(C)c2c1)[C@@H](CO)N(S(=O)(=O)c1ccccc1)CC31CCN(C)CC1	10	6	0	.	.
CO[C@@H]1CN(C)C(=O)c2cc(NS(=O)(=O)c3cn(C)cn3)ccc2OC[C@H](C)N(C)C[C@H]1C	.	.	.	5	3
COc1ccc(NC(=O)N(C)C[C@H]2Oc3c(NS(C)(=O)=O)cccc3C(=O)N([C@@H](C)CO)C[C@H]2C)cc1	1	33*	12	.	1
Cc1ccc(C(=O)NCC(=O)Nc2ccc(S(=O)(=O)Nc3cc(C)nc(C)n3)cc2)cc1	56*	2	0	16	-6
C[C@H](CO)N1C[C@H](C)[C@H](CN(C)Cc2ccc3c(c2)OCO3)Oc2ccc(NS(=O)(=O)c3ccc(F)cc3)cc2C1=O	2	9	-3	13	-8
C[C@H](CO)N1C[C@H](C)[C@@H](CN(C)C(=O)Nc2ccccc2)Oc2c(NC(=O)NC3CCCCC3)cccc2C1=O	64*	3	6	1	.
C[C@H]1CN([C@@H](C)CO)C(=O)Cc2cc(NS(=O)(=O)c3ccccc3)ccc2O[C@@H]1CN(C)S(=O)(=O)c1cccs1	1	1	-4	40	-35
COc1ccc(C#Cc2ccc([C@H]3[C@@H](CO)N4CCCCN(C(=O)Nc5ccc(F)cc5)C[C@@H]34)cc2)cc1	30*	6	-8	.	0
O=C(NCCCN1CCc2ccccc2C1)Nc1ccc(Cl)cc1	.	.	.	87*	-21
COCC(=O)N[C@H]1C=C[C@H](CC(=O)N2CCCCC2)O[C@@H]1CO	3	1	-7	-3	14
COc1cccc(S(=O)(=O)Nc2ccc3c(c2)C(=O)N(C)C[C@@H](OC)[C@H](C)CN[C@@H](C)CO3)c1	-4	-1	-1	6	-1
N#C[C@H]1[C@@H](c2ccccc2-c2cccc(F)c2)[C@H](CO)N1C(=O)C1CCC1	-10	-2	6	.	5
CC(C)C#Cc1cnc2c(c1)C(=O)N([C@H](C)CO)C[C@H](C)[C@H](CN(C)C(=O)c1ccccc1F)O2	2	-5	-1	6	2
O=C(O)c1cc(N2C(=O)C3CCCCC3C2=O)ccc1NCc1cccnc1 (centres undefined)	3	21*	25	.	3
COc1ccc(N2CCN(C(=O)[C@@H](NC(=O)c3ccccc3Cl)C(C)C)CC2)cc1	-8	16*	-2	2	2
C[C@H](CO)N1C[C@H](C)[C@H](CN(C)C(=O)Nc2ccc(C(F)(F)F)cc2)OCCCC[C@H](C)Oc2ccc(NC(=O)Nc3ccc4c(c3)OCO4)cc2C1=O	-2	15*	-17	7	8
O=S(=O)(c1ccc(F)cc1)N1CCCCN2[C@H](CO)[C@@H](c3ccc(C#CC4CC4)cc3)[C@@H]2C1	18	4	0	49	-11
SMILES	DENV2 CPE rescue	SIRT5 block	S100A4 MyoIIA	Statin myotox sup	PGC1a acetyl inh
O=C(c1ccc2nc(-c3ccco3)c(-c3ccco3)nc2c1)N1CCN(c2ccccc2)CC1	.	.	.	-2	6
C[C@@H]1CN([C@@H](C)CO)C(=O)c2cc(C#CC3CCCC3)cnc2O[C@@H]1CN(C)C(=O)Nc1ccccc1	2	4	-15	-34	-9
CCOC(=O)C1=C(N)c2ccccc2CC1C(C)C (centres undefined)	.	.	.	123*	2
Cn1c(SCc2nc(-c3ccccc3)no2)nnc1-c1cccs1	.	.	.	-2	.
O=C(C[C@H]1CC[C@H](NC(=O)Nc2ccccc2)[C@@H](CO)O1)NCc1ccccn1	3	3	1	2	9
CC(=O)N(C)C[C@H]1Oc2cc(-c3cccc(F)c3)ccc2S(=O)(=O)N([C@H](C)CO)C[C@@H]1C	-7	-3	19	23	4
CC(C)(CN1CCN(Cc2ccccc2)CC1)NS(=O)(=O)c1ccc(Cl)cc1	30*	-3	2	6	1
COc1ccc(CC(=O)Nc2ccc(C)c(S(=O)(=O)N3CCCCCC3)c2)cc1	35*	-3	-6	-9	-1
C[C@@H]1CN([C@@H](C)CO)C(=O)c2cc(NC(=O)Nc3ccc(C(F)(F)F)cc3)ccc2O[C@@H]1CN(C)S(=O)(=O)c1ccc(F)cc1	0	7	-8	-95	6
Cc1ccc(S(=O)(=O)N2CC[C@H]3[C@H](CO)Nc4ccc(-c5ccccc5F)cc4[C@H]32)cc1	18	5	-1	14	0
Cc1cccn2cc(CNc3ccccc3)nc12	.	.	.	109*	-5
O=C(C1CCCCC1)N1C[C@@H](O)[C@H](n2cc(-c3ccc(F)cc3)nn2)C[C@@H]1c1ccccc1	-5	28*	12	23	12
CC(=O)Nc1cc(-c2cccc(NS(C)(=O)=O)c2)cn2c(-c3cccc(C(C)=O)c3)cnc12	33*	-7	-4	-6	-6
